Measured values taken from ChEMBL document CHEMBL1147739, “Identification of the key residue of calcitonin gene related peptide (CGRP) 27-37 to obtain antagonists with picomolar affinity at the CGRP receptor” (J Med Chem, 2006).
*1 amine or outer side, *2 acyl side, *3 side chain or, on linkers, in order; H or OH if unused. Where a SMILES comes first, the peptide text is derived from it. [ ]: non-standard residue; d: D form. X2 = COC(=O)[C@@H]1[C@@H](N[*:1])[C@H]1C(=O)[*:2]; X1 = COC(=O)[C@H]1[C@H](N[*:1])[C@@H]1C(=O)[*:2]

How the values were obtained:
[1] = biological target: T1, Calcitonin-gene-related peptide receptor, CALCRL/RAMP1 (Homo sapiens, UniProt O60894+Q16602); test: Displacement of [125I-Tyr10] from halphaCGRP expressed in human neuroblastoma SK-N-MC cells; format: cell-based
T1 sequence (O60894 whole entry): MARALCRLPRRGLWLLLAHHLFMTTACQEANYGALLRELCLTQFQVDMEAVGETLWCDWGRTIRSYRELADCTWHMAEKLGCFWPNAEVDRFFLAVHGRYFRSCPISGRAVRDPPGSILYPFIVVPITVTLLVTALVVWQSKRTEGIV
T1 sequence (Q16602 whole entry): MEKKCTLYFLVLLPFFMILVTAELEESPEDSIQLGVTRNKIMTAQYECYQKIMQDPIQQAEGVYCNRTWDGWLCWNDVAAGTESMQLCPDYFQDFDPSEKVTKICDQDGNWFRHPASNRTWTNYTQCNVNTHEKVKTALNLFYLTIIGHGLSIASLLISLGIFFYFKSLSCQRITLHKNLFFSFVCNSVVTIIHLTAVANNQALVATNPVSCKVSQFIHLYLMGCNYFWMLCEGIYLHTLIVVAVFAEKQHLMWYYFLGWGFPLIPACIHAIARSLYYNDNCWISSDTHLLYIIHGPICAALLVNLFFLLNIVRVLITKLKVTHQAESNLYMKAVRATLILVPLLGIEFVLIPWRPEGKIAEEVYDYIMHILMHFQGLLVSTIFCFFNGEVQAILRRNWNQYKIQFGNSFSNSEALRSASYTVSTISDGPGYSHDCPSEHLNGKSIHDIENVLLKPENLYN

[2] = biological target: T1, Calcitonin-gene-related peptide receptor, CALCRL/RAMP1; test: Displacement of [3H-propionyl-K24] from halphaCGRP expressed in human neuroblastoma SK-N-MC cells; format: cell-based
Procedure, shortened: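 Whole SK-N-MC cells, 3 million/mL in Tris pH 7.4 buffer with NaCl, MgCl2, Pefabloc and 1% BSA. Incubated 90 min at room temperature with 1 nM [3H-propionyl-K24]-hRCGRP 8-37 and competitor (10-5-10-14 M). Separated by centrifugation with a cold wash, then β-counted. IC50 by nonlinear regression, converted to Ki by Cheng-Prusoff with tracer KD. Three experiments in triplicate.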

[3] = biological target: T1, Calcitonin-gene-related peptide receptor, CALCRL/RAMP1; test: Antagonist activity on halphaCGRP-induced cAMP accumulation at human neuroblastoma SK-N-MC cells; format: functional, cell-based; conditions: read-out: pA2 (converted)
Procedure, shortened: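 SK-N-MC cells detached with PBS-EDTA, washed in HEPES/glucose Hank's, ~2 million cells/mL in buffer with 1 mM IBMX and 1% BSA. Preincubated 15 min at 37 °C, then 15 min with hRCGRP (10-5-10-12 M) alone or with fixed antagonist (10 or 100 nM). cAMP extracted with HCl, AlphaScreen read-out. Agonist EC50 shifts gave concentration ratios, and apparent pA2 = log((CR-1)/[B]). Three experiments in triplicate.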

Compound | Ki [1] | Ki [2] | Kb [3]
H-FVPTDVGAFAF-OH | 76.8 nM | 13.6 nM | –
COC(=O)[C@H]1[C@H](NC(=O)CNC(=O)[C@@H](NC(=O)[C@H](CC(=O)O)NC(=O)[C@@H](NC(=O)[C@@H]2CCCN2C(=O)[C@@H](NC(=O)[C@@H](N)Cc2ccccc2)C(C)C)[C@@H](C)O)C(C)C)[C@@H]1C(=O)N[C@@H](Cc1ccccc1)C(=O)N[C@@H](C)C(=O)N[C@@H](Cc1ccccc1)C(=O)O (H-FVPTDVG[X1]FAF-OH) | – | > 10000 nM | –
COC(=O)[C@@H]1[C@@H](NC(=O)[C@@H](NC(=O)[C@@H](N)Cc2ccccc2)C(C)C)[C@H]1C(=O)N[C@H](C(=O)N[C@@H](CC(=O)O)C(=O)N[C@H](C(=O)NCC(=O)N1CCC[C@H]1C(=O)N[C@@H](Cc1ccccc1)C(=O)N[C@@H](C)C(=O)N[C@@H](Cc1ccccc1)C(=O)O)C(C)C)[C@@H](C)O | – | > 10000 nM | –
CC(C)[C@H](NC(=O)[C@H](CC(=O)O)NC(=O)[C@@H](NC(=O)[C@@H]1C[C@@H](O)CN1C(=O)[C@@H](NC(=O)[C@@H](N)Cc1ccccc1)C(C)C)[C@@H](C)O)C(=O)NCC(=O)N1CCC[C@H]1C(=O)N[C@@H](Cc1ccccc1)C(=O)N[C@@H](C)C(=O)N[C@@H](Cc1ccccc1)C(=O)O | – | 0.006 nM | 31.6 nM
H-FVATDVGPFAF-OH | – | 8.4 nM | 25.1 nM
COC(=O)[C@@H]1[C@@H](NC(=O)CNC(=O)[C@@H](NC(=O)[C@H](CC(N)=O)NC(=O)[C@@H](NC(=O)[C@@H]2CCCN2C(=O)[C@@H](NC(=O)[C@@H](N)Cc2ccccc2)C(C)C)[C@@H](C)O)C(C)C)[C@H]1C(=O)N[C@@H](Cc1ccccc1)C(=O)N[C@@H](C)C(=O)N[C@@H](Cc1ccccc1)C(=O)O (H-FVPTNVG[X2]FAF-OH) | – | > 10000 nM | –
CC(C)[C@H](NC(=O)[C@H](CC(=O)O)NC(=O)[C@@H](NC(=O)[C@@H]1CCCCN1C(=O)[C@@H](NC(=O)[C@@H](N)Cc1ccccc1)C(C)C)[C@@H](C)O)C(=O)NCC(=O)N1CCC[C@H]1C(=O)N[C@@H](Cc1ccccc1)C(=O)N[C@@H](C)C(=O)N[C@@H](Cc1ccccc1)C(=O)O | – | > 10000 nM | –
CC(C)[C@H](NC(=O)[C@H](CC(=O)O)NC(=O)[C@@H](NC(=O)[C@@H]1Cc2ccccc2CN1C(=O)[C@@H](NC(=O)[C@@H](N)Cc1ccccc1)C(C)C)[C@@H](C)O)C(=O)NCC(=O)N1CCC[C@H]1C(=O)N[C@@H](Cc1ccccc1)C(=O)N[C@@H](C)C(=O)N[C@@H](Cc1ccccc1)C(=O)O | – | 0.02 nM | 6.31 nM
CC(C)[C@H](NC(=O)[C@H](CC(=O)O)NC(=O)[C@@H](NC(=O)C(C)(C)NC(=O)[C@@H](NC(=O)[C@@H](N)Cc1ccccc1)C(C)C)[C@@H](C)O)C(=O)NCC(=O)N1CCC[C@H]1C(=O)N[C@@H](Cc1ccccc1)C(=O)N[C@@H](C)C(=O)N[C@@H](Cc1ccccc1)C(=O)O | – | 0.002 nM | 10 nM
COC(=O)[C@@H]1[C@@H](NC(=O)CNC(=O)[C@@H](NC(=O)[C@H](CC(=O)O)NC(=O)[C@@H](NC(=O)[C@@H]2CCCN2C(=O)[C@@H](NC(=O)[C@@H](N)Cc2ccccc2)C(C)C)[C@@H](C)O)C(C)C)[C@H]1C(=O)N[C@@H](Cc1ccccc1)C(=O)N[C@@H](C)C(=O)N[C@@H](Cc1ccccc1)C(=O)O (H-FVPTDVG[X2]FAF-OH) | – | > 10000 nM | –
COC(=O)[C@H]1[C@H](NC(=O)[C@@H](NC(=O)[C@@H](N)Cc2ccccc2)C(C)C)[C@@H]1C(=O)N[C@H](C(=O)N[C@@H](CC(=O)O)C(=O)N[C@H](C(=O)NCC(=O)N1CCC[C@H]1C(=O)N[C@@H](Cc1ccccc1)C(=O)N[C@@H](C)C(=O)N[C@@H](Cc1ccccc1)C(=O)O)C(C)C)[C@@H](C)O | – | 0.7 nM | –
COC(=O)[C@H]1[C@H](NC(=O)CNC(=O)[C@@H](NC(=O)[C@H](CC(N)=O)NC(=O)[C@@H](NC(=O)[C@@H]2CCCN2C(=O)[C@@H](NC(=O)[C@@H](N)Cc2ccccc2)C(C)C)[C@@H](C)O)C(C)C)[C@@H]1C(=O)N[C@@H](Cc1ccccc1)C(=O)N[C@@H](C)C(=O)N[C@@H](Cc1ccccc1)C(=O)O (H-FVPTNVG[X1]FAF-OH) | – | > 10000 nM | –
CC(C)[C@H](NC(=O)[C@H](CC(=O)O)NC(=O)[C@@H](NC(=O)[C@@H]1CCCN1C(=O)[C@@H](NC(=O)[C@@H](N)Cc1ccccc1)C(C)C)[C@@H](C)O)C(=O)NCC(=O)N1CCC[C@H]1C(=O)N[C@@H](Cc1ccccc1)C(=O)N[C@@H](C)C(=O)N[C@@H](Cc1ccccc1)C(=O)O | 14 nM | 0.02 nM | –
